From ChEMBL document CHEMBL3407390, “α2-adrenoceptor antagonists: synthesis, pharmacological evaluation, and molecular modeling investigation of pyridinoguanidine, pyridino-2-aminoimidazoline and their derivatives” (J Med Chem, 2015) come the findings set out here.

Test [1] concerns the target T1, Adrenergic receptor alpha-2 (Homo sapiens, UniProt P08913+P18825+P18089).
T1 sequence (P08913 whole entry): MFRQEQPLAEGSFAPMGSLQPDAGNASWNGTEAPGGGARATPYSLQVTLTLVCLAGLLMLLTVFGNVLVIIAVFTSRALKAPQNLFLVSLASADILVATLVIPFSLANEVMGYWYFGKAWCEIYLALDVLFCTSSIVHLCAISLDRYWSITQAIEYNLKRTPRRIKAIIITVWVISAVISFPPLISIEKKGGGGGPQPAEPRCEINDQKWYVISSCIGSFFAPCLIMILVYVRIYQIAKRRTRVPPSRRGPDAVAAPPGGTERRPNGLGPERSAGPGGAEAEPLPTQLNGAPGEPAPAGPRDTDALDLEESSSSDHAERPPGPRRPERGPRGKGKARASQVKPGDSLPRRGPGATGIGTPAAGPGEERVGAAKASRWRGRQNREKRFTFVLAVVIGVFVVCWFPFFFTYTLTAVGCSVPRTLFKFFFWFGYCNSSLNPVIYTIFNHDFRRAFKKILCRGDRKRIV
T1 sequence (P18825 whole entry): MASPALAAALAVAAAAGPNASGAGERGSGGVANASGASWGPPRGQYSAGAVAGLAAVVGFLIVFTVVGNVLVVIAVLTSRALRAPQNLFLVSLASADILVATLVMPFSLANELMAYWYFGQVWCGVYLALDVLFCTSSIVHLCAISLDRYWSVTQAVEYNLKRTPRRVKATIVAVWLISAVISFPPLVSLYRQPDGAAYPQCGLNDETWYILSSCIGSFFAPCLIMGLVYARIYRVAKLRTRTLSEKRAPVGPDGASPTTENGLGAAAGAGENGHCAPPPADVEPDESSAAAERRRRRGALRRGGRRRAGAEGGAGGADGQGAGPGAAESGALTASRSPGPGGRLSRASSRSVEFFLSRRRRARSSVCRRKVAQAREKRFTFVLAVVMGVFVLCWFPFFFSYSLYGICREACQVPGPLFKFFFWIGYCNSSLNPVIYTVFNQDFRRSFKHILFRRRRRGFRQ
T1 sequence (P18089 whole entry): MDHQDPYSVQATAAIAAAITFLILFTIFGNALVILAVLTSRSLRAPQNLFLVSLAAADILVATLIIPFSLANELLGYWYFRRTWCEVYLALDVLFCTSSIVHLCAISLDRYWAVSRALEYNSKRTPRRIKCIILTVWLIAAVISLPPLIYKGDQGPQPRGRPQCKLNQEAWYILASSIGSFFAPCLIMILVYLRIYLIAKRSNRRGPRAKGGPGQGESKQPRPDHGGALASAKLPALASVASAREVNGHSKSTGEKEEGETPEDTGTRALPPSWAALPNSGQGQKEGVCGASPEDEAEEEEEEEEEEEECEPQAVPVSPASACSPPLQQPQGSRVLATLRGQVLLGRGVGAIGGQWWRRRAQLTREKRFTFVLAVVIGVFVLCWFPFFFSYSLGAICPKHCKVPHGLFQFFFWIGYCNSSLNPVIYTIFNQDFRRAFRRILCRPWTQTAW
The experiment in a line: Displacement of [3H]-RX-821002 from human alpha-2 adrenergic receptor in brain prefrontal cortex membrane by liquid scintillation spectrometry. Type of test: cell membranes. The gist of the method: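 Human prefrontal cortex brain membranes incubated with [3H]RX821002 (2 nM) in 50 mM Tris-HCl, pH 7.5, for 30 min at 25 °C, with competitor at 10 concentrations (10⁻¹²–10⁻³ M). Bound and free ligand separated by rapid vacuum filtration through GF/C filters, then scintillation counting. Adrenaline (10⁻⁵ M) defined nonspecific binding. Ki from one-site nonlinear regression, expressed as pKi.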
In general terms: Loss of bound radioactivity is the signal in a displacement assay; it reports binding, not function.

The target in test [2] is T1, Adrenergic receptor alpha-2. Description: Antagonist activity at human alpha-2 adrenergic receptor in brain prefrontal cortex membrane assessed as inhibition of UK14304-induced [35S]-GTPgammaS binding by liquid scintillation spectrometry. Type of test: functional, cell membranes. The gist of the method: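 Human prefrontal cortex membranes (40 μg protein) incubated 120 min at 30 °C with shaking in 50 mM Tris-HCl pH 7.4 with 1 mM EGTA, 3 mM MgCl2, 100 mM NaCl, GDP and 0.5 nM [35S]GTPγS. Compounds at 10 concentrations (10⁻¹²–10⁻³ M) were tested against agonist UK14304. Filtration through GF/C filters, then scintillation counting. Nonspecific binding defined with 10 μM unlabeled GTPγS; nonlinear curve analysis.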
On the technique in general: GTPγS resists hydrolysis and so accumulates on activated G proteins.

The subject of test [3] is Rattus norvegicus. The experiment in a line: Induction of noradrenaline release from Sprague-Dawley rat in prefrontal cortex at 1 to 100 uM local administration measured for every 70 mins by microdialysis. Type of test: functional. The gist of the method: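 Male Sprague-Dawley rats (250–300 g), probe placed in PFC under 1.5% isoflurane; tested 18–24 h later. Probe perfused with aCSF (pH 7.4) at 1 μL/min. Compounds dissolved in aCSF were given by reverse dialysis at 1, 10, then 100 μM, each for 70 min. Dialysates collected every 35 min; NA measured by HPLC with amperometric detection. Values are % of mean basal (first 3–4 samples); three animals/group.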

For test [4], the system named is Rattus norvegicus. The experiment in a line: Induction of noradrenaline release from Sprague-Dawley rat in prefrontal cortex at 10 mg/kg, ip […] by microdialysis. Type of test: functional. The note with it: route intraperitoneal.

What is called pKi is −log10 of the Ki, conventionally taken in molar units. Compound `Cl.N=C(N)Nc1ccccn1` yielded a pKi in test [1] of 6.19.

The compound `Cl.N=C(N)Nc1ccc(Br)cn1` displayed a pKi in test [1] of 5.62.

`Cl.N=C(N)Nc1ccc(Cl)cn1` showed a negative logarithm of the Ki (pKi) in test [1] of 5.7.

Compound `Cc1ccc(NC(=N)N)nc1.Cl` gave a pKi in test [1] of 6.03.

The EC50 is the concentration needed to bring the measured effect to its halfway point. For `Cl.N=C(N)Nc1ccc2c(n1)CCCC2`, the EC50 in test [2] was 2.71 µM. For the same compound, the pKi in test [1] was found to be 6.78.

The compound `CCNc1ccc(NC(=N)N)nc1.Cl` returned a pKi in test [1] of 4.12.

Turning to `Cl.N=C(N)Nc1cccnc1`, in test [1], the pKi was found to be 3.79.

The compound `Cl.N=C(N)Nc1ccc(Cl)nc1` registered a pKi in test [1] of 5.18.

For `Cc1ccc(NC(=N)N)cn1.Cl`, the negative logarithm of the Ki (pKi) in test [1] came out at 4.97.

The compound `Cl.N=C(N)Nc1cnc2c(c1)CCCC2` returned a pKi in test [1] of 5.57.

In test [1], `CCNc1ccc(NC(=N)N)cn1.Cl` gave a pKi of 6.35.

Regarding `Cl.N=C(N)Nc1ccc([N+](=O)[O-])cn1`, the pKi in test [1] turned out to be 5.

With `Cl.N=C(N)Nc1ccc(N)cn1`, in test [1], the pKi is given as 5.

`Cl.c1ccc(NC2=NCCN2)nc1`: in test [1], the pKi came out at 6.44.

Compound `Cl.Clc1ccc(NC2=NCCN2)nc1` came in with a pKi in test [1] of 6.25.

Consider `Cc1ccc(NC2=NCCN2)nc1.Cl`, for which the pKi in test [1] is 6.41. The pKi values of the last two compounds are within 0.2 log units of each other.

Turning to `Cl.c1cc2c(nc1NC1=NCCN1)CCCC2`, in test [2], the EC50 is 3.57 µM. Moreover, the pKi in test [1] amounted to 6.27.

Compound `CCNc1ccc(NC2=NCCN2)nc1.Cl` showed a pKi in test [1] of 5.65.

The compound `Cl.c1cncc(NC2=NCCN2)c1` returned a pKi in test [1] of 5.28.

One may read the Emax as the maximal effect, on the per cent scale that the assay sets. On to `Cl.c1nc2c(cc1NC1=NCCN1)CCCC2`, for which the Emax in the test with Rattus norvegicus [3] stood at 148%. The concentration giving a half-maximal response (EC50) in test [2] stood at 4.23 µM. This compound also came in with a pKi in test [1] of 7.02. Further, the Activity in the test on Rattus norvegicus [4] is 138%.

In turn, `CCNc1ccc(NC2=NCCN2)cn1.Cl` yielded an Emax in the test with Rattus norvegicus [3] of 429%. Also, the EC50 in test [2] was determined as 6.71 µM. The pKi in test [1] came to 7.13. This compound also returned an Activity with Rattus norvegicus [4] of 186%.

For the compound `Cl.N=C(Nc1ccccc1)Nc1ccccn1`, the pKi in test [1] was determined as 6.21.

Take `Cc1ccc(NC(=N)Nc2ccccc2)nc1.Cl`: the pKi in test [1] worked out at 6.02.

In test [1], `Cl.N=C(Nc1ccccc1)Nc1ccc2c(n1)CCCC2` registered a pKi of 6.75.

For `Cl.N=C(NCCO)Nc1ccccn1`, in test [1], the pKi is given as 5.38.

Consider `Cc1ccc(NC(=N)NCCO)nc1.Cl`, for which, in test [1], the pKi is reported as 5.21.

For `Cl.N=C(NCCO)Nc1ccc2c(n1)CCCC2`, the pKi in test [1] is 5.83.

`Cl.N=C(NCc1ccco1)Nc1ccccn1` returned a negative logarithm of the Ki (pKi) in test [1] of 6.32.

Take `Cc1ccc(NC(=N)NCc2ccco2)nc1.Cl`: in test [1], the negative-log Ki (pKi) worked out at 6.28.

For the compound `Cl.N=C(NCc1ccco1)Nc1ccc2c(n1)CCCC2`, the concentration for a half-maximal effect (EC50) in test [2] turned out to be 37.01 µM. This compound also returned a pKi in test [1] of 6.67.

Turning to `CCCNC(=N)Nc1ccc(Cl)cn1.Cl`, the pKi in test [1] is 5.71.

Compound `CCCNC(=N)Nc1ccc(C)cn1.Cl` returned a pKi in test [1] of 6.74.

On to `Cl.c1ccc(NC2=NCc3ccccc3N2)cc1`, for which the pKi in test [1] was 4.4.

`Cl.OCCNC1=NCc2ccccc2N1`: the EC50 in test [2] was 60.34 µM. In test [1], the pKi was 6.26.

On to `Cl.c1coc(CNC2=NCc3ccccc3N2)c1`, for which, in test [1], the pKi was 5.35.

For `CCCNC1=NCc2ccccc2N1.Cl`, the pKi in test [1] is given as 4.33.

The compound `Cl.OCCNC1=NCc2cccnc2N1` showed a pKi in test [1] of 4.49. This pKi and that of the compound before are within 0.2 log units of each other.

`Cl.c1coc(CNC2=NCc3cccnc3N2)c1` gave a negative-log Ki (pKi) in test [1] of 4.5.

As for `Cl.c1cnc2c(c1)CN=C(NCc1ccc3c(c1)OCO3)N2`, the pKi in test [1] came to 5.3.
